Structures are written as SMILES.

Assay [1] deals with T1, Bromodomain-containing protein 4 (Homo sapiens, UniProt O60885). The assay is described as follows: Inhibition of SGRG-K(Ac)-GG-K(Ac)-GLGK(Ac)-GGA-K(Ac)-RHRKVGG-K(Biotin) binding to N-terminal 6xHis-tagged human BRD4 bromodomain 1 expressed in Escherichia coli BL21 (DE3) preincubated for 10 mins followed by peptide addition and measured after 10 mins by AlphaScreen assay. The gist of the method: (§1)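 AlphaScreen peptide displacement. His-tagged BRD4 BD1 preincubated 10 min at room temperature with compound in buffer (0.1% Triton X-100, 1 mM DTT, 0.1% BSA). Then 25 nM biotinylated tetra-acetylated H4-type peptide added for 10 min, Ni-chelate acceptor beads for 30 min, and streptavidin donor beads for 30 min in subdued light. Alpha signal read; JQ-1 as control. IC50 from four-parameter log-logistic fit.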

Assay [2] deals with T1, Bromodomain-containing protein 4. Put plainly: Inhibition of SGRG-K(Ac)-GG-K(Ac)-GLGK(Ac)-GGA-K(Ac)-RHRKVGG-K(Biotin) binding to N-terminal 6xHis-tagged human BRD4 bromodomain 1 expressed in Escherichia coli BL21 (DE3) at 50 uM preincubated for 10 mins followed by peptide addition and measured after 10 mins by AlphaScreen assay relative to control. In a few lines: as §1
For orientation: Alpha assays give light when donor and acceptor beads are brought close together.

For assay [3] the target is unchanged. The assay is described as follows: Binding affinity to N-terminal 6xHis-tagged human BRD4 bromodomain 1 expressed in Escherichia coli BL21 (DE3) assessed as change in melting temperature by SYPRO orange dye-based RT-PCR method.
In assay [4] the test system is MV4-11. The assay is described as follows: Antiproliferative activity against human MV4-11 cells after 7 days by Alamar blue assay. Format: functional, cell-based. In a few lines: (§2)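 MV4-11 cells in RPMI 1640 with 10% FBS and 1% Pen/Strep at 37 °C, 5% CO2. Seeded at 1 × 10⁵–3 × 10⁵, settled 30 min, then given graded compound concentrations or DMSO for three or seven days. Alamar Blue added for 3 h at 37 °C; fluorescence read at ex 544/em 590 nm. Viability normalized to control; IC50 fitted from the dose–response.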
A general note: The colour change of resazurin is a common sign of viable cells or microbes.

The target of assay [5] is T1, Bromodomain-containing protein 4. Put plainly: Binding affinity to N-terminal 6xHis-tagged human BRD4 bromodomain 1 expressed in Escherichia coli BL21 (DE3) assessed as change in melting temperature at 100 uM by SYPRO orange dye-based RT-PCR method (reference value: 0 degC).
For assay [6] the target is unchanged. The assay is described as follows: Inhibition of BRD4 in human MV4-11 cells assessed as downregulation of Bcl-2 gene expression after 6 hrs by qRT-PCR method. It counts as cell-based. In a few lines:
(§3)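 MV4-11 cells given compound at varied concentrations (10 and 30 μM) for 6 h. Bcl-2, c-Myc and CDK6 transcripts quantified by real-time quantitative PCR relative to untreated control.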
In general terms: In qPCR the cycle at which signal appears reflects the starting amount.

Assay [7] concerns MV4-11. Put plainly: Cell cycle arrest in human MV4-11 cells assessed as accumulation at G1 phase at 50 uM after 24 hrs by propidium iodide staining-based flow cytometric method (reference value: 54.50%). It counts as functional.
In assay [8] the test system is MV4-11. Put plainly: Induction of apoptosis in human MV4-11 cells assessed as late apoptotic cells at 50 uM after 72 hrs by annexin-V-FITC/propidium iodide staining-based flow cytometric method (reference value: 2.14%). Format: functional. The gist of the method: (§4)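 MV4-11 cells seeded at 3 × 10⁵ in 6-well plates, settled 30 min, then given compound or DMSO for 72 h. Resuspended in 1× binding buffer with Annexin V-FITC for 15 min at room temperature in the dark, then PI added 5 min before flow cytometry. Populations quantified with the instrument software.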

In assay [9] the test system is MV4-11. Put plainly: Induction of apoptosis in human MV4-11 cells assessed as viable cells at 50 uM after 72 hrs by annexin-V-FITC/propidium iodide staining-based flow cytometric method (reference value: 96.2%). It counts as functional. Conditions: MV4-11, 72 h, read-out: Activity. The gist of the method:
as §4

Assay [10] addresses T1, Bromodomain-containing protein 4. The assay is described as follows: Binding affinity to N-terminal 6xHis-tagged human BRD4 bromodomain 1 expressed in Escherichia coli BL21 (DE3) assessed as change in melting temperature at 200 uM by SYPRO orange dye-based RT-PCR method (reference value: 0 degC).
The target is the same in assay [11]. Put plainly: Inhibition of BRD4 in human MV4-11 cells assessed as downregulation of c-Myc gene expression after 6 hrs by qRT-PCR method. Format: cell-based. In a few lines:
as §3

Assay [12] concerns MV4-11. Put plainly: Cell cycle arrest in human MV4-11 cells assessed as accumulation at S phase at 50 uM after 24 hrs by propidium iodide staining-based flow cytometric method (reference value: 33.52%). Format: functional.
For assay [13], the system named is MV4-11. The assay is described as follows: Cell cycle arrest in human MV4-11 cells assessed as accumulation at G2 phase at 50 uM after 24 hrs by propidium iodide staining-based flow cytometric method (reference value: 11.98%). Format: functional.
For assay [14], the system named is MV4-11. The assay is described as follows: Antiproliferative activity against human MV4-11 cells after 3 days by Alamar blue assay. It counts as functional, cell-based. The gist of the method:
as §2

Assay [15] has as its target T1, Bromodomain-containing protein 4. Put plainly: Inhibition of BRD4 in human MV4-11 cells assessed as downregulation of c-Myc protein expression after 6 hrs by Western blot method. It counts as cell-based. In a few lines: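 MV4-11 cells seeded at 3 × 10⁵ in 6-well plates, settled 30 min, then given graded compound concentrations or DMSO for 6 h. Probed with rabbit anti-c-Myc mAb and HRP-labelled secondary.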

Assay [16] relates to MV4-11. Put plainly: Induction of apoptosis in human MV4-11 cells assessed as necrotic cells at 50 uM after 72 hrs by annexin-V-FITC/propidium iodide staining-based flow cytometric method (reference value: 0%). Format: functional. In a few lines:
as §4

In assay [17] the target is T1, Bromodomain-containing protein 4. The assay is described as follows: Inhibition of BRD4 in human MV4-11 cells assessed as downregulation of CDK6 gene expression after 6 hrs by qRT-PCR method. Format: cell-based. The gist of the method: as §3
In assay [18] the test system is MV4-11. The assay is described as follows: Induction of apoptosis in human MV4-11 cells assessed as early apoptotic cells at 50 uM after 72 hrs by annexin-V-FITC/propidium iodide staining-based flow cytometric method (reference value: 1.64%). It counts as functional. In a few lines: as §4
The subject of assay [19] is MV4-11. The assay is described as follows: Induction of apoptosis in human MV4-11 cells assessed as viable cells after 72 hrs by annexin-V-FITC/propidium iodide staining-based flow cytometric method (reference value: 96.2%). It counts as functional. In a few lines:
as §4

Assay [20] has as its system MV4-11. The assay is described as follows: Cell cycle arrest in human MV4-11 cells assessed as accumulation at S phase after 24 hrs by propidium iodide staining-based flow cytometric method (reference value: 33.52%). Format: functional.
The subject of assay [21] is MV4-11. Put plainly: Induction of apoptosis in human MV4-11 cells assessed as necrotic cells after 72 hrs by annexin-V-FITC/propidium iodide staining-based flow cytometric method (reference value: 0%). Format: functional. The gist of the method: as §4
The test system of assay [22] is MV4-11. Put plainly: Cell cycle arrest in human MV4-11 cells assessed as accumulation at G2 phase after 24 hrs by propidium iodide staining-based flow cytometric method (reference value: 11.98%). Format: functional.
Assay [23] relates to MV4-11. Put plainly: Cell cycle arrest in human MV4-11 cells assessed as accumulation at G1 phase after 24 hrs by propidium iodide staining-based flow cytometric method (reference value: 54.50%). It counts as functional.
The test system of assay [24] is MV4-11. The assay is described as follows: Induction of apoptosis in human MV4-11 cells assessed as early apoptotic cells after 72 hrs by annexin-V-FITC/propidium iodide staining-based flow cytometric method (reference value: 1.64%). It counts as functional. The gist of the method: as §4
Assay [25] has as its system MV4-11. The assay is described as follows: Induction of apoptosis in human MV4-11 cells assessed as late apoptotic cells after 72 hrs by annexin-V-FITC/propidium iodide staining-based flow cytometric method (reference value: 2.14%). It counts as functional. The gist of the method:
as §4

On to `COc1cc(C(=O)Nc2nccs2)cc(OC)c1OC`, for which the concentration for half-maximal inhibition (IC50) (as a rule, the concentration needed to halve the response being measured) in assay [1] came to 4.3 µM.

As to `CCc1nnc(NC(=O)c2cc(OC)c(OC)c(OC)c2)s1`, the inhibition – broadly, the percentage by which the read-out fell short of the control – in assay [2] was 90%.

Take `COc1cc(C(=O)Nc2ccnn2C2CCCC2)cc(OC)c1OC`: the Activity result in assay [3] was “Dose-dependent effect”; in the assay on MV4-11 [4], “Dose-dependent effect”; with MV4-11 [7], 79.1%; with MV4-11 [8], 6.86%; in the assay with MV4-11 [12], 16.83%; with MV4-11 [13], 16.83%. The Activity entry in the assay on MV4-11 [14] was “Dose-dependent effect”; in the assay on MV4-11 [16], 0.073%; with MV4-11 [18] it was 4.06%. In addition, the IC50 in [1] stood at 2.01 µM. The thermal shift (ΔTm) – broadly, the shift of the melting midpoint relative to a reference – is 1.9 °C in assay [5] and 3.31 °C in assay [10]. For the same molecule, the inhibition entry in assay [6], in [11], in assay [15] and in assay [17] was “Dose-dependent effect” each time. Besides, in the assay on MV4-11 [9], the viability at 50 µM is 89%.

The molecule `COc1cc(C(=O)NCCc2cccs2)cc(OC)c1OC` yielded an IC50 in assay [1] of 6.4 µM.

`COc1cc2c(cc1-c1c(C)noc1C)ncc1[nH]c(=O)n([C@H](C)c3ccccn3)c12`: the Activity in the assay on MV4-11 [19] came to 47.8%; in the assay with MV4-11 [20], 6.36%; in the assay with MV4-11 [21], 0.718%; in the assay on MV4-11 [22], 2.78%; in the assay with MV4-11 [23], 90.86%; in the assay with MV4-11 [24] it was 18.4%. In addition, in the assay on MV4-11 [25], the Activity is listed as 33.1%.

Turning to `COC(=O)C(CCSC)NC(=O)c1cc(OC)c(OC)c(OC)c1` (configuration not stated), the half-inhibitory concentration (IC50) in [1] is 2.1 µM.

As to `COc1cc(C(=O)NCC2CCCO2)cc(OC)c1OC` (configuration not stated), the inhibition in assay [2] stood at 94%.

In assay [2], `COc1cc(C(=O)Nc2nnc(C)s2)cc(OC)c1OC` returned an inhibition of 90%.

Turning to `CCC(CO)NC(=O)c1cc(OC)c(OC)c(OC)c1` (configuration not stated), the inhibition in [2] came to 94%.

`COc1cc(C(=O)NCCCn2ccnc2)cc(OC)c1OC`: the inhibition in assay [2] amounted to 90%.

Regarding `COc1cc(C(=O)NC2CCCC2)cc(OC)c1OC`, in assay [2], the inhibition came out at 90%.

As for `COCc1nnc(NC(=O)c2cc(OC)c(OC)c(OC)c2)s1`, the half-maximal inhibitory concentration (IC50) in assay [1] turned out to be 11 µM.

Molecule `COC(=O)C(CC(C)C)NC(=O)c1cc(OC)c(OC)c(OC)c1` (configuration not stated) registered a 50% inhibitory concentration (IC50) in assay [1] of 8.5 µM.

In [2], `COc1cc(C(=O)Nc2nc(C)cs2)cc(OC)c1OC` displayed an inhibition of 96%.

In assay [1], `COc1cc(C(=O)NCCOc2ccccc2)cc(OC)c1OC` gave an IC50 of 6.6 µM.
